Screening data as filed in PubChem BioAssay.
Only some compounds are listed: those with a hit (about 2.3% of all), similar ones and a draw of the others.
EBNA-1 inh: blocks EBNA-1 binding to DNA | inhibition, % at 14.8 µM | EBNA-1 DNA binding, fluorescence polarization | hit rate 0.34% among 300,000; in the data active = inhibition above about 28%
NS3 helicase inh: blocks Hepatitis C virus NS3 helicase unwinding; inhibition, % at 10.9 µM; AID 1800; hit rate 0.56% among 290,000; NS3 helicase DNA unwinding, Cy5 molecular beacon fluorescence;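 active = inhibition above the mean of all tested compounds plus 3 SD, set per campaign, cut at about 35% in these data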;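 also: 0% = DMSO wells and 100% = thioflavine S control wells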
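System: HCV NS3 helicase fragment; control set: DMSO and thioflavine S; technique: Cy5 fluorescence at 0 and 60 min, beacon hairpin quenching; reagent: beacon DNA duplex substrate plus ATP; replicates: singlicate; schedule: 1 h reaction at 25 °C, ATP-initiated; medium: MOPS buffer pH 6.5 with MgCl2, DTT, Tween20, BSA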
GPR7 antagonist: antagonists of human GPR7 (neuropeptides B/W receptor 1) | P48145 | GPR7-expressing cells, fluorescence antagonist assay | inhibition, % at 4.4 µM | hit rate 1.1% among 290,000 | AID 1861; in the data active = inhibition above about 16%, passing the limit was not always enough;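 also: cells stimulated with the agonist NPW; 0% = agonist with vehicle and 100% = vehicle without agonist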
HCV core dimer: blocks dimerization of HCV core protein | AID 1899 | hit rate 0.33% among 300,000 | inhibition, % at 5 µM | TR-FRET GST/Flag-core106 dimerization, 1536-well;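 active = inhibition above the mean of all tested compounds plus 3 SD, set per screening campaign, cut at about 45% in these data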
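Assay system: tagged HCV core106 pair (GST and Flag); medium: KF-containing HEPES buffer, pH 7.45, DTT, CHAPS, BSA; also added: Eu donor and XL665 acceptor anti-tag antibodies; dosing: 5 µM single dose; timing: compound-protein-antibody incubation 4 h at 22.5 °C; signal: TR-FRET 671 and 617 nm emission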
EBV gp42 inh: blocks Epstein-Barr virus glycoprotein 42 binding. Q1HVG2. Fluorescence polarization binding assay, mP read-out. inhibition, % (tested at 21.74 µM). hit rate 0.42% among 220,000; in the data active = inhibition above about 50%
Target sequence (Q1HVG2 whole entry, looked up): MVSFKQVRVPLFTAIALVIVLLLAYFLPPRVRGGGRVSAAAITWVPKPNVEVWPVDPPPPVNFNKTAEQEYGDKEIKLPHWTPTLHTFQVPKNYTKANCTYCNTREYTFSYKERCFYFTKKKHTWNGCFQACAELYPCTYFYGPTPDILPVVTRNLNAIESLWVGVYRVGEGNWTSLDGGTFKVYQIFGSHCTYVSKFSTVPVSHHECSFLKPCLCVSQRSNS
ZTA counter: ZTA (EBV) inhibition in EBNA-1 counter-screen; P03206; ZTA-DNA binding, fluorescence polarization; inhibition, % at 11 µM; hit rate 0.15% among 320,000; in the data active = inhibition above about 33%
Target sequence (P03206 whole entry, looked up): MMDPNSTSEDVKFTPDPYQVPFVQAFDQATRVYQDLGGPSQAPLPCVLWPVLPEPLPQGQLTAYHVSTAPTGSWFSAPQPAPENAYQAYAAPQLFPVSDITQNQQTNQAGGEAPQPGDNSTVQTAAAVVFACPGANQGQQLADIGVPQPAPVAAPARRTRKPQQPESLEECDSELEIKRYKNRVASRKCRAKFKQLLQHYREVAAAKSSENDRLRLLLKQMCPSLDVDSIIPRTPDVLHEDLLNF
GPR7 antag conf: human GPR7 antagonism, confirmation assay; inhibition, % at 4.4 µM; shares compounds with GPR7 antagonist; GPR7-expressing cells, calcium fluorescence antagonist mode; hit rate 52% among 2,400; AID 1952; in the data active = inhibition above about 24%;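 also: stimulated with the GPR7 agonist NPW; 0% = agonist plus vehicle and 100% = vehicle alone without agonist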
MCHR1 antag: counter-screen for GPR7 antagonists: antagonists of human MCHR1. shares compounds with GPR7 antagonist. MCHR1-expressing cells, fluorescence antagonist assay. inhibition, % at 4.4 µM. hit rate 62% among 2,400; in the data active = inhibition above about 22%;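 also: 0% = vehicle with agonist and 100% = vehicle without agonist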
Numbers without * were called inactive; nt = no result shown.

SMILES	EBNA-1 inh	NS3 helicase inh	GPR7 antagonist	HCV core dimer	EBV gp42 inh	ZTA counter	GPR7 antag conf	MCHR1 antag
CCOC(Cn1ccc(=O)[nH]c1=O)OCC	7.1	-5.1	27.2*	-1.1	-26.8	-4.5	0.3	13.6
CCCCCCn1c2c(c(=N)c3c1CCC3)CCC2	-0.9	-6.1	37.4*	-3.4	-8.7	-9.1	41.9*	45.8*
CC(C)n1c(-c2ccccc2)nc(=S)c2c1CCCC2	-10.3	2.5	-9.7	0.3	-22.5	-0.8	nt	nt
COc1cc(NC(=O)c2cccc(C)c2)ccc1NC(=O)c1cc2ccccc2o1	4.0	9.3	-5.4	5.2	nt	5.9	nt	nt
COc1ccc(CNC(=O)CN(C(=O)c2snc(C(N)=O)c2N)c2ccccc2F)cc1	-10.1	14.4	-10.3	-11.2	nt	-26.9	nt	nt
CCOC(=O)c1[nH]c2ccccc2c1NC(=O)c1ccc(S(=O)(=O)N(C)C)cc1	3.2	-5.0	-6.2	8.8	5.8	9.3	nt	nt
CNC[C@@H](Cc1ccccc1)NC[C@@H](CC1CCCCC1)NCCCc1ccccc1	0.3	-81.1	64.7*	-10.5	nt	-2.2	81.8*	93.0*
COC(=O)C1=C(C)N(Cc2ccccc2)C(=NCc2ccc(OC)cc2)N[C@H]1c1cccc(F)c1	1.3	-92.9	43.6*	-27.0	nt	4.4	50.7*	41.0*
COc1ccc(C(CCNCc2ccc(OC(C)C)cc2)C(C)C)cc1 (centres undefined)	-7.5	-58.6	26.6*	-3.6	-8.3	-7.3	50.8*	70.3*
CN1CCN(C(=O)c2ccc(Cl)c(S(=O)(=O)N3CCCCC3)c2)CC1	4.0	-4.6	-11.0	0.8	-7.8	12.9	nt	nt
Cc1nn(-c2ccc(F)cc2)c(Cl)c1/C=C(\CC(=O)O)c1nc2ccccc2s1	-0.9	34.9	31.4*	7.7	3.8	13.6	0.2	-0.9
COc1cc(OC)cc(C(=O)N2CCCC(Nc3ccc(F)cc3)C2)c1 (centres undefined)	-5.7	12.3	27.8*	-6.9	nt	16.3	-14.6	-11.3
COc1ccc(CN(C)C(=O)C23CC4CC(CC(Cl)(C4)C2)C3)c(OC)c1OC	-2.8	-10.0	24.8*	-2.6	nt	-30.0	-0.5	23.3*
Cc1ccc(CSc2nnc(-c3cccc(S(=O)(=O)N4CCOCC4)c3)n2CC(C)C)cc1	-8.5	-15.8	35.1*	6.0	-5.6	-8.7	19.4	25.5*
O=C(COc1ccc(Cl)cc1)Nc1ccc(Cc2ccncc2)cc1	-2.3	-2.6	27.9*	-13.2	-6.6	18.4	32.3*	49.1*
O=C(CCc1nnc(C2CCCCC2)o1)N1CCN(Cc2ccccc2)CC1	6.1	15.0	-8.9	-1.1	4.8	15.9	nt	nt
COCCn1c(SCC(=O)N(C)c2ccccc2)nc2c([nH]c3ccccc32)c1=O	-5.0	18.1	30.6*	-4.7	nt	-0.4	-19.4	-2.0
CC(=O)Nc1ccc2cc3ccc(NC(C)=O)cc3nc2c1	-9.5	2.5	14.8*	-43.4	104.7*	0.3	-7.6	-5.7
CCOc1ccc(C(=O)/C=C/c2ccc(SC)cc2)cc1	0.6	-9.5	36.8*	-0.1	-12.9	12.0	41.4*	44.9*
COc1ccc(Nc2nnc(-c3ccc(C(N)=O)cc3)c3ccccc23)cc1	-9.6	-21.8	33.9*	0.2	nt	-16.3	4.7	15.0
COc1ccccc1CNC(=O)c1nn(-c2ccc(C)cc2)c(=O)c2c1c1ccccc1n2C	-11.3	0.8	-3.6	31.8	-7.5	1.0	nt	nt
CCC(=O)c1ccc(OCC(O)Cn2c(C)nc3ccccc32)cc1 (centres undefined)	-18.5	5.2	27.7*	4.4	5.9	4.1	23.5	57.2*
O=C(NCc1ccccc1Cl)C1CCC(CNc2nc(=S)[nH]c3ccccc23)CC1 (centres undefined)	-22.4	-9.7	6.0	8.7	-74.9	4.1	nt	nt
CC(=O)Oc1cccc(N2C(=O)c3ccc(C(=O)Nc4c[nH]c(=O)[nH]c4=O)cc3C2=O)c1	-5.8	30.7	-9.2	-4.6	-26.5	0.2	nt	nt
CC(C)[C@H](NC(=O)OCc1ccccc1)C(=O)N[C@@H](Cc1c[nH]c2ccccc12)C(=O)O	3.7	nt	nt	9.8	nt	-4.8	nt	nt
SMILES	EBNA-1 inh	NS3 helicase inh	GPR7 antagonist	HCV core dimer	EBV gp42 inh	ZTA counter	GPR7 antag conf	MCHR1 antag
O=S(=O)(O)c1ccc(N=Nc2ccccc2)cc1	-0.8	0.8	0.2	-3.8	-13.8	-5.6	nt	nt
O=C(OC1CCN(c2ccc([N+](=O)[O-])cc2)CC1)c1ccccc1	13.0	0.3	29.4*	11.4	-8.2	11.1	47.3*	68.2*
CC(=O)Nc1ccc(Sc2ncccc2C(=O)Nc2ccc(F)cc2)cn1	-2.8	-2.3	62.3*	-5.2	-6.1	0.2	97.8*	97.7*
Cc1ccc(C(=O)NC2CCCc3ccccc32)cc1[N+](=O)[O-] (centres undefined)	11.5	1.3	34.4*	3.2	nt	6.7	24.6*	55.1*
Cc1cccc(-n2ncc3c(=O)[nH]c(SCC(=O)N4CC(=O)Nc5ccccc54)nc32)c1	nt	nt	nt	nt	nt	7.3	nt	nt
COc1ccc(S(=O)(=O)N2CCC(C(=O)NCCc3ccc4c(c3)OCO4)CC2)cc1	-4.3	-2.9	27.7*	6.0	-14.3	-3.7	10.5	5.9
COc1cc(N=Nc2c(O)c3ccccc3[nH]c2=O)c(OC)cc1N=Nc1ccccc1	-9.2	4.2	-13.2	-1.7	-2.5	-6.0	nt	nt
Cn1cc(C(=O)c2cccc(Cl)c2)cc1C#N	8.3	2.7	7.1	-1.9	-5.4	5.4	nt	nt
CCC(=O)N1CCN(c2ccccc2NC(=O)Cc2ccc(Cl)cc2)CC1	1.2	-4.4	2.6	7.9	-1.2	18.6	nt	nt
CCc1cc2c(NCc3ccccc3)nc(C)nc2s1	-16.4	-0.6	22.6*	9.3	nt	-7.2	17.2	38.0*
N#Cc1nc(COc2ccc(Cl)cc2)oc1N1CCN(Cc2ccccc2)CC1	-7.3	-7.1	48.5*	0.7	8.7	-16.0	49.5*	47.0*
Cc1c(C(=O)NNC(=O)c2ccccc2O)oc2ccc(Br)cc12	13.1	nt	nt	22.4	nt	1.7	nt	nt
Cc1ccc(C(=O)Nc2ccsc2C(=O)O)cc1	-3.3	17.3	4.8	-6.5	nt	-14.7	nt	nt
CCC(=O)N(C(=O)CC)N1CCN(c2ccncc2S(=O)(=O)N2CCCCC2)CC1	8.8	1.8	34.4*	9.6	nt	11.7	44.5*	30.0*
O=C(c1cccnc1)N1CCC(Oc2ccc(C(=O)N3CCCCO3)cc2)CC1	-1.2	-2.0	-4.6	-3.5	-19.2	-7.1	nt	nt
Cc1ccc(C)c(S(=O)(=O)N2CCN(C(=O)c3cc(S(=O)(=O)NCc4ccccc4)ccc3C)CC2)c1	-14.8	7.8	43.7*	12.2	nt	-6.9	25.8*	34.4*
CCOc1cccc(-c2c(C(=O)N/N=C(\C)c3cccs3)nnn2-c2nonc2N)c1	-6.4	1.3	-10.2	8.9	nt	5.5	nt	nt
